Compound activity deposited in PubChem by several laboratories.
Hck Nef HTS: human Hck-Nef kinase inhibition; P08631; inhibition, % at 20 µM; Recombinant Hck-YEEI plus Nef, Z-Lyte FRET kinase assay; hit rate 0.68% among 220,000;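 active means Hck-Nef kinase inhibition above about 50%, limit read from the data; inactive means inhibition below that limit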
Target sequence (P08631 whole entry, looked up): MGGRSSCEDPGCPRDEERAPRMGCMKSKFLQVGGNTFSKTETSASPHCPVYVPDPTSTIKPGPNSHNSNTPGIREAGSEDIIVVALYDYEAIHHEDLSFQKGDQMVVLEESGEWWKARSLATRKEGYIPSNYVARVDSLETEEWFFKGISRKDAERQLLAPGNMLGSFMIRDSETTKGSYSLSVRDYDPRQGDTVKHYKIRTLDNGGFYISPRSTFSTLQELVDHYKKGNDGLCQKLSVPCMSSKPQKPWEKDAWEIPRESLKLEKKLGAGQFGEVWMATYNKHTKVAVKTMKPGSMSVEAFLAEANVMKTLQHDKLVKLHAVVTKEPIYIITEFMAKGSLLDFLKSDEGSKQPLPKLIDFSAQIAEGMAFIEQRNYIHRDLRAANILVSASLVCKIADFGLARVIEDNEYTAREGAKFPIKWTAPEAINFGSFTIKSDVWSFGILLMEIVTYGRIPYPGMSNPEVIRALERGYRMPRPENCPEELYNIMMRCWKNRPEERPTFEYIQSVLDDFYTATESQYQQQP
RAM network inh: yeast RAM network inhibition. S. cerevisiae dse1pr::URA3 reporter, 5-FOA growth OD615, 2 d; analog-sensitive cbk1-as2 kinase mutant strain. inhibition, % at 50 µM. hit rate 1.8% among 190,000. AID 868;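 active means inhibition above a set limit, 3 SD over mean compound inhibition, cut at about 8.4% in these data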;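 further: inhibition rescues growth on 5-FOA so higher OD means more RAM inhibition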
WT yeast gro inh: growth inhibition of WT yeast, mitochondrial fusion screen. mitochondrial fusion phenotypic screen, WT strain. inhibition, % at 10 µM. hit rate 2.1% among 190,000. AID 1362; in the data active means inhibition above about 58%; tested in S. cerevisiae
Arbovirus inh: arbovirus infection inhibition; arbovirus infection cell-based antiviral screen; inhibition, % at 10 µM; hit rate 0.37% among 200,000; AID 1251; in the data active means inhibition above about 30%
p47phox inh: blocks human p47phox regulatory protein of NADPH oxidases; P14598; p47phox/p22phox peptide binding, fluorescence polarization, 2 h; hit rate 0.53% among 220,000; AID 1274; inhibition, % at 24.7 µM;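 active means inhibition above about 30%, limit read from the data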
Biofilm kill mix: mixture kills Candida albicans biofilm cells; hit rate 0.02% among 120,000; C. albicans biofilm persisters + clotrimazole, fluorescence viability; primary screen in compound mixtures of four per well; AID 1242; inhibition, % at 7.6 µM;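 active means inhibition above 30.3% in the primary screen of four-compound pools, then above 30% when the compound was retested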;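 further: compounds exposed to preformed 24 h biofilms for 48 h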
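Test system: C. albicans biofilms. Buffer or medium: RPMI/MOPS medium, pH 7.0. Timing: 48 h compound exposure at 37 °C. Technique: Alamar Blue fluorescence. Evaluation: percent inhibition of biofilm viability.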
Of the large screens only hits and unclear results are named; the others gave an inactive call. The list is not random: actives were taken first. Their share in the collection is about 4.6%.

C/C(=N\Nc1cc(-c2ccccc2)nc(-c2ccccc2)n1)c1ccc(O)c(C)c1	WT yeast gro inh 92
CN=C1S/C(=C\c2ccc(N3CCOCC3)cc2C)C(=O)N1C	none
COc1ccc(NC(=O)Nc2cccc([N+](=O)[O-])c2)cc1Cl	WT yeast gro inh 79
COC(=O)c1c(-c2ccccc2)csc1NC(=O)c1ccco1	none (no result: Biofilm kill mix)
O=C(NNC(=O)c1ccc(Br)o1)c1ccc(NC(=O)c2ccccc2)cc1	none
CCOC(=O)c1c(C)nc2c(c1-c1ccccc1)C(=O)CCC2	none (no result: Biofilm kill mix)
Cc1cc([N+](=O)[O-])ccc1NCc1ccc2ccccc2c1	RAM network inh 9.8 (no result: Biofilm kill mix)
O=C(Nc1ccccc1)c1cc2ccccc2o1	none
Cc1nc([N+](=O)[O-])cn1-c1nc2ccccn2c1[N+](=O)[O-]	none (no result: RAM network inh, WT yeast gro inh, Arbovirus inh)
Cc1ccccc1COCCN1CCN(S(=O)(=O)c2ccccc2)CCC1=O	none (no result: RAM network inh, WT yeast gro inh, Arbovirus inh)
O=C(Nc1ccc(N2CCOCC2)cc1)c1ccc(S(=O)(=O)N2CCCCC2)cc1	p47phox inh 37 (no result: Biofilm kill mix)
COc1ccc(-n2nc(C#N)c(Cl)cc2=O)cc1	WT yeast gro inh 67
CCCn1c(=O)c(C(=O)NCc2ccncc2)c(O)c2ccccc21	none (no result: Biofilm kill mix)
O=C(Nc1ccc(Cl)c(S(=O)(=O)Nc2ccccc2Cl)c1)c1cccs1	WT yeast gro inh 84
Cc1ccc(SCc2ccc(C(=O)Nc3ccccc3Br)cc2)cc1	none
CCOc1cc(/C=N/N2CCOCC2)ccc1OCc1ccc(C(=O)OC)o1	none
O=S(=O)(NC1=NCCCCC1)c1ccc2ccccc2c1	none
COC(=O)c1ccn(Cc2ccccc2Cl)n1	none
Cc1ccc(C(=O)NCCNS(C)(=O)=O)cc1	none
Oc1cccc2ccc[n+](CC(O)Cn3c4ccccc4c4ccccc43)c12 (stereo not given)	p47phox inh 38
CCOC(=O)c1ccc(NC(=O)c2cccc(S(=O)(=O)N3CCOCC3)c2)cc1	none (no result: Biofilm kill mix)
O=c1c2ccccc2n(Cc2ccc(F)cc2)c(=O)n1C1CCCC1	WT yeast gro inh 77 (no result: Biofilm kill mix)
Cc1cc(C)nc(NS(=O)(=O)c2ccc(NC(=O)c3cccs3)cc2)n1	none (no result: Biofilm kill mix)
CCn1c(SCC(=O)N2CCc3ccccc32)nnc1-c1ccco1	none (no result: Biofilm kill mix)
Cc1ccc(C)c(N2CCN(C(=O)C3CCN(c4nc(C)cc(C)n4)CC3)CC2)c1	WT yeast gro inh 67 (no result: Biofilm kill mix)
COc1cc(/C=C2/SC(=Nc3ccc(O)cc3)NC2=O)cc(OC)c1O	none
COc1cc(NC(=O)COC(=O)c2nc3nc(C)cc(C)n3n2)cc(OC)c1	none (no result: Biofilm kill mix)
C=CCn1c(C)cc(C(=O)COC(=O)c2ccc3c(c2)NC(=O)CS3)c1C	none
Cc1nc(Nc2ccccc2)sc1-c1ccccc1	WT yeast gro inh 64, Arbovirus inh 33
O=C1C(Cl)=C(NC2CCCCC2)C(=O)N1Cc1ccccc1	WT yeast gro inh 69.8
O=C1NC(=Nc2ccc(O)cc2)S/C1=C\C=C\c1ccco1	Hck Nef HTS 94 (no result: RAM network inh, WT yeast gro inh, Arbovirus inh)
N#Cc1c(Cl)nsc1NC(=O)c1ccccc1	none
O=C(CSc1ncnc2c1oc1ccccc12)OCc1ccccc1	RAM network inh 8.8 (no result: Biofilm kill mix)
Cc1ccc(OCCSc2nnc(C)c(=O)n2N)cc1	none
CN(C)c1ncnc(N(C)C)c1[N+](=O)[O-]	none (no result: RAM network inh, WT yeast gro inh, Arbovirus inh)
COc1ccccc1NC(CC(=O)c1ccccc1)C(=O)OCC(=O)c1ccc(F)cc1 (stereo not given)	RAM network inh 11
CN(CCO)c1ncnc2c1sc1nc(N3CCOCC3)c3c(c12)CCC3	none (no result: RAM network inh, WT yeast gro inh, Arbovirus inh)
O=c1c(Cl)c(N2CCN(c3ccc(F)cc3)CC2)cnn1C12CC3CC(CC(C3)C1)C2	Arbovirus inh 37
Cc1ccc(S(=O)(=O)N(CC(=O)Nc2ccccc2C(=O)O)c2ccc(Cl)cc2)cc1	RAM network inh 8.5
COc1cc(/C=C/C(=O)NCCn2c(C)cc3ccccc32)cc(OC)c1OC	RAM network inh 9.7
Cc1cccc(Nc2nnc(SCC(=O)Nc3ccccc3[N+](=O)[O-])s2)c1	none
Nc1c(Nc2ccccc2)c2ccccc2oc1=O	RAM network inh 9.8 (no result: Biofilm kill mix)
CCOC(=O)c1cc(-c2ccc(Cl)cc2)nc2c1c(C)nn2CCC#N	none (no result: Biofilm kill mix)
COC(=O)c1ccc(NS(=O)(=O)c2cccc3cccnc23)cc1	p47phox inh 49 (no result: Biofilm kill mix)
O=C(Nc1ccc(Cl)c(Cl)c1)Nc1nnc(-c2ccncc2)s1	Hck Nef HTS 56
Cc1cc2c(cc1C)CSC(c1c(O)ccc3ccccc13)SC2	WT yeast gro inh 96.7 (no result: Biofilm kill mix)
CCOC(=O)CC(=O)CSc1nc(C)nc2c1oc1ccccc12	WT yeast gro inh 83 (no result: Biofilm kill mix)
CCC(=O)OCC(=O)Nc1cc([N+](=O)[O-])ccc1Cl	none
Cc1ccc(C(=S)NCS(=O)(=O)c2ccc(C)cc2)cc1	none (no result: Biofilm kill mix)
CCn1c(CNC(=O)COc2ccc(C(C)C)cc2)nnc1SCC(=O)Nc1ccc(F)cc1	RAM network inh 10.0 (no result: WT yeast gro inh, Biofilm kill mix)
O=C(COc1ccc(-c2ccccc2)cc1)N/N=C/c1cc(O)ccc1Br	WT yeast gro inh 96
Cc1cc2ccccc2n1CCNC(=O)C(C)C	none (no result: Biofilm kill mix)
COc1ccc(C(C)=O)cc1CSc1nnc(Nc2ccccc2C)s1	none
Cc1ccc(SCc2ccc(C(=O)Nc3ccccc3C(=O)NC(C)C)cc2)cc1	RAM network inh 9.1
O=C(O)C(Cc1ccccc1)N1C(=O)/C(=C/c2ccccc2)SC1=S (stereo not given)	none
Cc1cc2c(cc1C)CSC(c1ccc3ccccc3c1O)SC2	none (no result: Biofilm kill mix)
CCCNS(=O)(=O)c1ccc(OCC(=O)NCc2ccc3c(c2)OCO3)cc1	none (no result: Biofilm kill mix)
CC(C)c1ccc(C(CC(=O)O)NC(=O)c2cccs2)cc1 (stereo not given)	none
Cc1ccc(CN2C(=O)N/C(=C/c3ccc(-c4ccc(C(=O)O)cc4)o3)C2=O)cc1	Hck Nef HTS 89 (not shown: RAM network inh, WT yeast gro inh, Arbovirus inh)
N#CCCn1c(SCC(=O)Nc2ccc(N3CCOCC3)cc2)nc2ccccc21	none
Cc1cc(Oc2ccc(-c3ccccc3)cc2)nc(N2CCOCC2)n1	none (no result: Biofilm kill mix)
CC(C(=O)NC(=O)NC1CCCCC1)N1CCN(C(c2ccccc2)c2ccccc2)CC1 (stereo not given)	WT yeast gro inh 73 (no result: Biofilm kill mix)
CCOC(=O)C1CCC(CN(Cc2ccccc2C)S(=O)(=O)c2ccc([N+](=O)[O-])cc2)CC1 (stereo not given)	WT yeast gro inh 74
CCn1c(CCCOc2ccc(Cl)cc2Cl)nnc1SCC(=O)Nc1cc(F)ccc1C	WT yeast gro inh 79
O=C(Cn1c2c(sc1=O)C1c3ccccc3OCC1CS2)Nc1ccc(Cl)cc1 (stereo not given)	none
Cc1cc(=O)oc2c3c4c(cc12)OCCN4CCC3	Hck Nef HTS 72
CCN=C1S/C(=C\c2ccc(N3CCOCC3)cc2C)C(=O)N1CC	RAM network inh 10
Cc1c(Cl)cccc1NC(CC(=O)c1ccccc1)C(=O)OCC(=O)c1cccs1 (stereo not given)	none
CCCCn1c(NCc2ccccc2O)nc2ccccc21	none (no result: Biofilm kill mix)
Cc1nc(NC(C)c2ccccc2)c2oc3ccccc3c2n1 (stereo not given)	WT yeast gro inh 66 (no result: Biofilm kill mix)
